Most compounds without a hit are left out; they make up all but 4.2% or so of the library.
hERG rescue: hERG (human) protection from proarrhythmic block | Q12809 | CHO-hERG, FluxOR thallium flux, dofetilide IC70 present | activation (rescue from dofetilide block), less the hit threshold, % at 10 µM | 310,000 compounds, 0.51% hits | AID 1511;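 active = activation above the mean of controls blocked by dofetilide plus 5 SD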;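 note: thallium influx through hERG after potassium depolarization seen as dye fluorescence rise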
AI-2 QS modul: modulates the Vibrio harveyi AI-2 quorum sensing system; AID 2094; activity change, % at 7.5 µM; Vibrio harveyi JMH597 AI-2 luminescence/OD600 ratio, 9 h; hits give low values; strain lacks LuxN and CqsS sensors; 0 = neutral-control median; 300,000 compounds, 0.4% hits; in the data active = activity change below about -75%, passing the limit was not always enough; inconclusive = no clear call, values can overlap the other calls;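 note: luminescence divided by OD600 gain over 9 h not by final OD600 alone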
Mot1-301 SUMO: inhibitors of SUMOylation pathway: yeast Mot1-301 growth rescue | S. cerevisiae Mot1-301 growth rescue, ATP luminescence, 38.5C; percent above DMSO median, 100 means doubled | growth rescue, % at 18.8 µM | 320,000 compounds, 1% hits;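 active = every valid replicate shows activation above 250% relative to neutral control wells; inactive = the rest, any valid replicate at or below 250%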
Cl transport mod: KCC2 (human) Cl- transport modulation. KCC2 cells, thallium flux FluoZin-2 fluorescence. Q9H2X9. B-score of Tl+ flux slope (higher = more flux/activation; lower = inhibition) at 10 µM. 190,000 compounds, 2.2% hits;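 active = thallium flux slope and its plate-corrected score both differing from the plate sample mean at a set confidence after two filtering rounds, in either direction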;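 note: slope of fluorescence scaled to starting intensity during 10 to 20 s after thallium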
KCNQ1 pot: potentiators or activators of human KCNQ1 potassium channel | B-score at 10 µM | CHO-K1 KCNQ1, thallium flux FluxOR fluorescence; hits give high values | P51787 | AID 2648 | 310,000 compounds, 0.35% hits;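 active = fluorescence ratio B-score, a plate-corrected score, at least three library SD, with initial intensity B-score within 5 SD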
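assay system = KCNQ1-transfected CHO-K1 cells | medium = assay buffer with matched DMSO | probe or stimulus = depolarizing K+/Tl+ stimulus, K2SO4 and Tl2SO4 each 12.5 mM in 5x stock | dosing = single dose | incubation = dye 90 min, compound 20 min, room temperature | detection = kinetic FluxOR fluorescence, 10 s baseline plus 110 s post-stimulus | evaluation = ratio B score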
KCNQ1 inh: blocks the human KCNQ1 potassium channel; P51787; CHO-K1 KCNQ1, FluxOR thallium flux fluorescence; hits give high values; B-score at 10 µM; 310,000 compounds, 1.3% hits; AID 2642;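 active = compounds whose thallium flux B-score, printed positive for inhibition, exceeds three library SD while starting fluorescence stays within three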;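 note: channel opened by potassium depolarization with thallium stimulus after 20 min compound exposure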
KCC2 sec1: KCC2 (human) modulation, secondary assay | 3,700 compounds, 15% hits | AID 1713 | HEK293-KCC2, thallium flux, FluoZin2 fluorescence; hits give high values | shares compounds with Cl transport mod | normalised thallium flux (F/F0 slope) at 10 µM;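 active = thallium flux slope above the same plate's solvent-only control mean plus 3 SD; inconclusive = the two replicate wells disagree; inactive = no significant difference from solvent-only control wells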
KCC2 bumet counter: thallium flux despite bumetanide block in KCC2 cells, secondary assay 3 | shares compounds with Cl transport mod | HEK293-KCC2 + bumetanide/ouabain, thallium flux FluoZin2; hits give high values | normalized thallium flux at 10 µM | 3,700 compounds, 49% hits | AID 1714;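 active = thallium entry rate above the same plate's blocked-transporter control wells by more than 3 SD; inconclusive = the two repeat wells disagree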;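 note: raw slope of fluorescence over initial fluorescence between 10 and 20 s after thallium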
KCC2 sec2: confirmation of human KCC2 transport modulators; shares compounds with Cl transport mod; HEK293-KCC2, thallium flux FluoZin2 fluorescence; actives lie on both sides; F/F0 rise rate, 10–20 s post-thallium; normalized thallium flux at 10 µM; 3,700 compounds, 23% hits; AID 1715;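 active = thallium flux slope more than 3 SD above or below the plate's solvent-only control mean, mostly below; inconclusive = the two repeat wells disagreed; inactive = no significant shift from solvent-only controls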
HEK293 Tl flux: counter-screen for KCC2 modulators: effect in parental HEK293 cells; shares compounds with Cl transport mod; thallium flux FluoZin2, ouabain; baseline-ratio fluorescence slope, 10–20 s after thallium; thallium flux rate (normalised fluorescence) at 10 µM; 3,700 compounds, 46% hits; AID 1716;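 active = thallium flux rate significantly above the same plate's solvent-only control wells, beyond their mean plus 3 SD; inconclusive = the two replicate wells gave conflicting results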
KCC2 ouabain: modulates human KCC2 on retest with ouabain. shares compounds with Cl transport mod. HEK293-KCC2, thallium flux FluoZin2 fluorescence; bidirectional: low = inhibitor, high = activator. raw Tl+ flux slope (below DMSO = inhibition, above = activation) at 10 µM. 3,700 compounds, 48% hits;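 active = thallium flux slope beyond 3 SD from same-plate DMSO control mean in most replicates, usually higher, sometimes lower; inconclusive = repeat tests gave conflicting results; inactive = no significant difference from controls in most replicates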;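 note: slope of initial-normalized fluorescence between seconds 10 and 20 after thallium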
HEK counter2: counter-screen for KCC2 modulators: effect in parental HEK293 cells; shares compounds with Cl transport mod; thallium flux FluoZin-2 fluorescence slope; thallium flux slope at 10 µM; 3,700 compounds, 33% hits;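 active = thallium flux slope above the same plate's solvent-control mean plus 3 SD in both duplicate wells; inconclusive = duplicate wells that disagreed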;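 note: run without ouabain in cells lacking the KCC2 cotransporter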
Numbers stand for hits; 0 = inactive; ? = inconclusive; - = not tested or not shown.

SMILES | hERG rescue | AI-2 QS modul | Mot1-301 SUMO | Cl transport mod | KCNQ1 pot | KCNQ1 inh | KCC2 sec1 | KCC2 bumet counter | KCC2 sec2 | HEK293 Tl flux | KCC2 ouabain | HEK counter2
CCSc1nnc(-c2ccccc2N=Cc2c(C)[nH]n(-c3ccccc3)c2=O)c(=O)[nH]1 | 0 | 0 | 0 | 0 | 0 | 0 | - | - | - | - | - | -
O=C(Cc1ccsc1)Nc1ccccc1F | 0 | 0 | 0 | - | 0 | 0 | - | - | - | - | - | -
O=c1c(-c2ccc(F)cc2)coc2cc(O)ccc12 | 0 | 0 | 0 | -5.76 | 0 | 0 | 0 | 0 | 0 | 0 | 0.0206 | ?
O=C(/C=C/c1cccc([N+](=O)[O-])c1)NCCSc1ccccc1 | 0 | 0 | - | - | 0 | 0 | - | - | - | - | - | -
CCCn1c(SCN2C(=O)c3ccccc3C2=O)nc2cc(Cl)ccc2c1=O | 10.7 | 0 | 0 | 106 | 31 | 0 | 0.0379 | 0.171 | 0.0534 | 0.0915 | 0.0838 | 0.0462
COc1cc2[nH]c(=S)n(C3CC3)c(=O)c2cc1OC | 0 | 0 | 0 | 0 | 0 | 0 | - | - | - | - | - | -
COc1ccccc1C(=O)NNC(=O)C(=O)NCc1ccccc1 | 10 | 0 | 0 | 23 | 7 | 0 | 0.025 | 0.046 | 0 | 0.028 | 0.048 | 0.014
O=C(COc1ccccc1-c1ccccc1)NN=C1CCCC1 | 0 | 0 | 0 | -3.4 | 0 | 0 | 0 | 0 | 0 | 0.005 | 0 | 0.0077
O=C(CSc1ncc(-c2ccccc2)[nH]1)Nc1cccc(O)c1 | 0 | 0 | 0 | 0 | 0 | 0 | - | - | - | - | - | -
CCC(C)(C)NC(=O)CN(Cc1ccco1)C(=O)CCC(=O)Nc1nccs1 | 0 | - | 0 | - | 0 | 0 | - | - | - | - | - | -
Oc1ccc(COCc2ccccc2)c2cccnc12 | 0 | ? | 0 | 3.34 | 0 | 0 | 0 | 0.0276 | 0 | 0.0132 | ? | 0
O=C(/C=C/c1ccccc1)Nc1scc(-c2ccccc2)c1C(=O)O | 0 | 0 | - | -7.05 | 0 | 0 | 0 | ? | 0.0265 | 0 | 0.0135 | 0
C[C@@H]1CN(C(=O)c2nc3ccc(Cl)cn3c2CN(C)CCc2cnn(C)c2)C[C@H](C)O1 | 0 | 0 | 0 | - | 0 | 0 | - | - | - | - | - | -
COc1ccc(C2CC(c3cccs3)=NN2C(=O)CSc2nc(=O)n3ccc(C)cc3n2)cc1 (configuration not stated) | 0 | 0 | 0 | - | 0 | 0 | - | - | - | - | - | -
C=CCn1c(COc2ccccc2)nnc1SCC(=O)Nc1ccc2c(c1)OCCO2 | 0 | 0 | 0 | - | 0 | 0 | - | - | - | - | - | -
CC(C)C(OC(=O)c1nsc(Cl)c1Cl)C(=O)NCC1CCCO1 (configuration not stated) | 0 | 0 | 0 | - | 0 | 0 | - | - | - | - | - | -
Cc1ccc([N+](=O)[O-])cc1NC(=S)NCCc1ccccc1 | 0 | 0 | 0 | - | 0 | 0 | - | - | - | - | - | -
CC(C)(C#CCN1CCCCC1)OCCOC(c1ccccc1)c1ccccc1 | 0 | 0 | 0 | 0 | 0 | 0 | - | - | - | - | - | -
O=C(NC(=S)NN1CCCCC1c1cccnc1)c1ccc(Br)cc1 (configuration not stated) | 0 | 0 | 0 | 65 | 0 | 0 | 0.033 | 0.099 | 0.046 | 0.04 | 0.066 | 0.02
CCc1ccc(OCc2nnc(SCC(=O)Nc3cccc(C(=O)N4CCOCC4)c3)o2)cc1 | 0 | 0 | 0 | -3.4 | 0 | 0 | 0 | 0 | 0 | 0 | 0 | 0
Cc1ccccc1NC(=O)CC(=O)Nc1ccccc1C | 0 | 0 | 0 | - | 0 | 0 | - | - | - | - | - | -
Cn1c(CNC(=O)c2ccccc2F)nnc1SCC(=O)Nc1nncs1 | 0 | 0 | 0 | - | 0 | 0 | - | - | - | - | - | -
COc1cccc2cc(-c3nnc(SCC(=O)Nc4nc(C)cs4)n3C)oc12 | 0 | 0 | 0 | -2.96 | 0 | 0 | 0 | 0 | 0 | 0 | 0 | 0
Cc1ccc(S(=O)(=O)N2CCCC2CNC(=O)c2ccc(F)c(F)c2)cc1 (configuration not stated) | 0 | 0 | 0 | - | 0 | 0 | - | - | - | - | - | -
CCOC(=O)c1c(NC(=S)NCc2ccccc2)sc2c1CCN(C(=O)OCC)C2 | 0 | 0 | 0 | 4.7 | 0 | 0 | ? | 0.025 | 0 | 0.014 | 0 | 0.012
SMILES | hERG rescue | AI-2 QS modul | Mot1-301 SUMO | Cl transport mod | KCNQ1 pot | KCNQ1 inh | KCC2 sec1 | KCC2 bumet counter | KCC2 sec2 | HEK293 Tl flux | KCC2 ouabain | HEK counter2
Cc1csc(NC(=O)CSc2nnc(-c3ccco3)n2C)n1 | 0 | 0 | 0 | 0 | 0 | 0 | - | - | - | - | - | -
Fc1ccc(-n2ncc3c(SCc4cccnc4)ncnc32)cc1 | 0 | 0 | 0 | 21 | 0 | 0 | 0 | 0.026 | ? | 0.029 | 0.031 | 0.023
Cc1c(C(=O)N(CCO)Cc2ccccc2)oc2c(F)cccc12 | 0 | 0 | 0 | - | 0 | 0 | - | - | - | - | - | -
N=C1SC(c2ccccc2)C(=O)N1c1ncc(Cc2ccccc2Cl)s1 (configuration not stated) | 0 | 0 | 0 | 5.79 | 0 | 0 | 0 | 0.0198 | 0 | 0.0158 | ? | 0.0198
COc1cccc(CNC(=O)CCCc2nnc3n(C)c(=O)c4sccc4n23)c1 | 0 | 0 | 0 | - | 0 | 0 | - | - | - | - | - | -
O=C(CCCCC(=O)Nc1ccc(F)cc1)Nc1ccc(F)cc1 | 0 | 0 | 0 | - | 0 | 0 | - | - | - | - | - | -
CCOc1ccc(NC(=S)N2CCN(C/C=C/c3ccccc3)CC2)cc1 | 0 | - | 0 | 0 | 0 | 0 | - | - | - | - | - | -
Cc1ccc(S(=O)(=O)c2nc(Cc3ccccc3)oc2N2CCOCC2)cc1 | - | - | 0 | - | - | - | - | - | - | - | - | -
CCOP(=O)(c1ccccc1)c1nc(-c2ccc(F)cc2)oc1N1CCCCC1 (configuration not stated) | 0 | 0 | 0 | -2.9 | 0 | 0 | 0 | 0 | 0 | ? | ? | 0
COc1ccc(N2CCN(C(=O)c3c(C)nn(-c4ccccc4)c3C)CC2)cc1 | 0 | 0 | 0 | 0 | 0 | 0 | - | - | - | - | - | -
